The source of these data is ChEMBL document CHEMBL1938254, “Semisynthetic neoboutomellerone derivatives as ubiquitin-proteasome pathway inhibitors” (Bioorg Med Chem, 2012).

Format in all cases: cell-based
Test [1] concerns DLD-1. In words: Inhibition of 20S proteasome activity in human DLD1 cells transfected with 4Ub-Luc gene assessed as bioluminescence induction factor at 10 uM after 8 hrs by luciferase reporter gene assay relative to epoxomicin. In short, it runs like this:
(§1)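 Stably transfected DLD-1 cells expressing 4Ub-Luc reporter, cultured in MEM with 5% heat-inactivated serum. Seeded at 10⁴ cells/well and treated with compound or solvent for 8 h. Luciferase activity in lysates read by luminometer. Induction factor = signal of treated over untreated cells, normalised to epoxomicin at 10^-7 M run in parallel (set to 100). IF ≥10 counted active.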
(In a reporter assay the amount or activity of a reporter protein is the signal.)

In test [2] the test system is DLD-1. In words: Inhibition of 20S proteasome in human DLD1 cells transfected with 4Ub-Luc gene assessed as bioluminescence induction factor at 5 uM after 8 hrs by luciferase reporter gene assay relative to epoxomicin. In a few lines: as §1
Test [3] has as its system DLD-1. The test can be described thus: Inhibition of 20S proteasome in human DLD1 cells transfected with 4Ub-Luc gene assessed as bioluminescence induction factor at 1 uM after 8 hrs by luciferase reporter gene assay relative to epoxomicin. In short, it runs like this: as §1
A short description of test [4]: Inhibition of peptide-glutamyl-peptide-hydrolyzing activity of 20S proteasome in human DLD1 cells transfected with 4Ub-Luc gene using Z-Leu-Leu-Glu-AMC as substrate after 6 hrs by spectrofluorometric analysis. The settings on record: dld-1. In a few lines:
(§2)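 DLD-1 4Ub-Luc cells seeded at 10⁴ cells/well, exposed to compound or solvent for 6 h, then 30 min in reaction buffer (30 mM Tris–HCl pH 7.5, 1 mM ATP). Chymotrypsin-like and PGPH activities read with specific fluorogenic substrates.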

A short description of test [5]: Inhibition of chymotrypsin-like activity of 20S proteasome in human DLD1 cells transfected with 4Ub-Luc gene using Succinyl-Leu-Leu-Val-Tyr-AMC as substrate after 6 hrs by spectrofluorometric analysis. Particulars: dld-1. In a few lines:
as §2

Take `C=C(C(=O)[C@H](O)[C@@H](C)[C@H]1[C@@H](OC(C)=O)C[C@@]2(C)[C@@H]3CC[C@H]4[C@H](C)C(=O)CC[C@@]45C[C@@]35CC[C@]12C)[C@@H](C)CO`: the fold change (FC) with DLD-1 [1] came out at 77; in the test with DLD-1 [2], 10; in the test with DLD-1 [3], 1.2.
For orientation: IC50 means the point on the concentration scale where inhibition reaches its midpoint. As for `C=C(C(=O)[C@H](O)[C@@H](C)[C@H]1[C@@H](OC(C)=O)C[C@@]2(C)[C@@H]3C[C@@H](O)[C@H]4[C@H](C)C(=O)C=C[C@@]45C[C@@]35CC[C@]12C)[C@@H](C)CO`, the fold change (FC) came out at 35 with DLD-1 [2] and 1.1 in the test with DLD-1 [3]. Also, the IC50 in test [4] and in test [5] was greater than 1000 µM in each case.
On to `C=C(C(=O)[C@H](OC(C)=O)[C@@H](C)[C@H]1[C@@H](OC(C)=O)C[C@@]2(C)[C@@H]3CC[C@H]4[C@H](C)C(=O)C=C[C@@]45C[C@@]35CC[C@]12C)[C@@H](C)CO[C@@]1(C)O[C@@H]2O[C@@H](COC(C)=O)[C@H](OC(C)=O)[C@@H](OC(C)=O)[C@@H]2O1`, for which the fold change (FC) is 48 with DLD-1 [1], 59 in the test with DLD-1 [2] and 2 in the test with DLD-1 [3].
On the same counts, the results for `C=C(C(=O)[C@H](OC(C)=O)[C@@H](C)[C@H]1[C@@H](OC(C)=O)C[C@@]2(C)[C@@H]3CC[C@H]4[C@H](C)C(=O)C=C[C@@]45C[C@@]35CC[C@]12C)[C@@H](C)COS(=O)(=O)O` are 1.6, 1.4 and 1.4.
Turning to `C=C(C(=O)[C@H](O)[C@@H](C)[C@H]1[C@@H](OC(C)=O)C[C@@]2(C)[C@@H]3CC[C@H]4[C@H](C)C(=O)C=C[C@@]45C[C@@]35CC[C@]12C)[C@@H](C)COC(=O)N1CCN(C)CC1`, the IC50 in test [4] and in test [5] was 12 µM in each case.
Consider `C=C(C(=O)[C@H](OC(C)=O)[C@@H](C)[C@H]1[C@@H](OC(C)=O)C[C@@]2(C)[C@@H]3CC[C@H]4[C@H](C)C(=O)C(O)C(O)[C@@]45C[C@@]35CC[C@]12C)[C@@H](C)COCC(O)CO` (stereo not given in full), for which the figures for the fold change (FC) in the test with DLD-1 [1], with DLD-1 [2] and in the test with DLD-1 [3] were 48, 32 and 1.1, respectively.
For the compound `C=C(C(=O)[C@H](OC(C)=O)[C@@H](C)[C@H]1[C@@H](OC(C)=O)C[C@@]2(C)[C@@H]3CC[C@H]4[C@H](C)C(=O)C=C[C@@]45C[C@@]35CC[C@]12C)C(C)C`, the fold change (FC) was 19 with DLD-1 [1], 74 with DLD-1 [2] and 7.2 in the test with DLD-1 [3]. For the same compound, the IC50 in test [4] and in test [5] was greater than 1000 µM in each case.
`C=C(C(=O)[C@H](OC(=O)CCC(=O)O)[C@@H](C)[C@H]1[C@@H](OC(C)=O)C[C@@]2(C)[C@@H]3CC[C@H]4[C@H](C)C(=O)C=C[C@@]45C[C@@]35CC[C@]12C)[C@@H](C)COC(=O)CCC(=O)O`: the fold change (FC) in the test with DLD-1 [1] stood at 1.2; in the test on DLD-1 [2], 1.1; in the test with DLD-1 [3], 1.2.
Take `C=C(C(=O)[C@H](OC(C)=O)[C@@H](C)[C@H]1[C@@H](OC(C)=O)C[C@@]2(C)[C@@H]3CC[C@H]4[C@H](C)C(=O)C=C[C@@]45C[C@@]35CC[C@]12C)[C@@H](C)COC(=O)CCl`: the fold change (FC) in the test with DLD-1 [1] stood at 19; with DLD-1 [2] it was 52; in the test on DLD-1 [3], 12. For the same compound, the IC50 in test [4] and in test [5] was greater than 1000 µM in each case.
Turning to `C=C(C(=O)[C@H](OC(C)=O)[C@@H](C)[C@H]1[C@@H](OC(C)=O)C[C@@]2(C)[C@@H]3C[C@@H](O)[C@H]4[C@H](C)C(=O)C=C[C@@]45C[C@@]35CC[C@]12C)[C@@H](C)CO`, the figures for the fold change (FC) in the test with DLD-1 [2] and in the test on DLD-1 [3] were 31 and 5.1, respectively. Also, the IC50 in test [4] and in test [5] was greater than 1000 µM each time.
Turning to `C=C(C(=O)[C@H](O)[C@@H](C)[C@H]1[C@@H](OC(C)=O)C[C@@]2(C)[C@@H]3CC[C@H]4[C@H](C)C(=O)C=C[C@@]45C[C@@]35CC[C@]12C)[C@@H](C)COC(=O)CN(C)C` [listing 1 of 2 here], the results for the IC50 in test [4] and in test [5] were 22 µM and 17 µM, respectively.
For the compound `CC(=O)O[C@H]1C[C@@]2(C)[C@@H]3CC[C@H]4[C@H](C)C(=O)C=C[C@@]45C[C@@]35CC[C@]2(C)[C@H]1[C@H](C)C=O`, the fold change (FC) in the test with DLD-1 [1] came out at 3; with DLD-1 [2], 1.3.
For the compound `C=C(C(=O)[C@H](OC(C)=O)[C@@H](C)[C@H]1[C@@H](OC(C)=O)C[C@@]2(C)[C@@H]3CC[C@H]4[C@H](C)C(=O)C=C[C@@]45C[C@@]35CC[C@]12C)[C@H](C)CO`, the fold change (FC) in the test on DLD-1 [1] came out at 88; with DLD-1 [2] it was 51; in the test on DLD-1 [3] it was 1.1.
With `CO/N=C1/C=C[C@]23C[C@]24CC[C@]2(C)[C@@H]([C@H](C)[C@@H](OC(C)=O)C(=O)C(CNOC)[C@@H](C)CO)[C@@H](OC(C)=O)C[C@@]2(C)[C@@H]4CC[C@H]3[C@@H]1C` (stereo not given in full), the fold change (FC) is 0.6 in the test on DLD-1 [1], 0.7 with DLD-1 [2] and 1 with DLD-1 [3].
For the compound `C=C(C(=O)[C@H](OC(C)=O)[C@@H](C)[C@H]1[C@@H](OC(C)=O)C[C@@]2(C)[C@@H]3CC[C@H]4[C@H](C)C(=O)C[C@H](O)[C@@]45C[C@@]35CC[C@]12C)[C@@H](C)CO`, the fold change (FC) amounted to 74 in the test with DLD-1 [1], 11 in the test on DLD-1 [2] and 1.6 in the test with DLD-1 [3].
Consider `C=C(C(=O)[C@H](O)[C@@H](C)[C@H]1[C@@H](OC(C)=O)C[C@@]2(C)[C@@H]3CC[C@H]4[C@H](C)C(=O)C=C[C@@]45C[C@@]35CC[C@]12C)[C@@H](C)COS(=O)(=O)O`, for which the values for the fold change (FC) in the test on DLD-1 [1], with DLD-1 [2] and with DLD-1 [3] were 0.9, 0.8 and 0.9, respectively.
Regarding `C=C(C(=O)[C@H](OC(C)=O)[C@@H](C)[C@H]1[C@@H](OC(C)=O)C[C@@]2(C)[C@@H]3CC[C@H]4[C@H](C)C(=O)C=C[C@@]45C[C@@]35CC[C@]12CO)[C@@H](C)CO`, the fold change (FC) came out at 1.1 in the test with DLD-1 [1], 12 with DLD-1 [2] and 1.2 in the test on DLD-1 [3].
On to `C=C(C(=O)[C@H](OC(C)=O)[C@@H](C)[C@H]1[C@@H](OC(C)=O)C[C@@]2(C)[C@@H]3CC[C@H]4[C@H](C)C(=O)C=C[C@@]45C[C@@]35CC[C@]12C)[C@@H](C)COC(=O)CN`, for which the fold change (FC) was 56 in the test with DLD-1 [1], 76 in the test on DLD-1 [2] and 1.4 in the test with DLD-1 [3].
Take `C=C(C(=O)[C@H](OC(C)=O)[C@@H](C)[C@H]1[C@@H](OC(C)=O)C[C@@]2(C)[C@@H]3CC[C@H]4[C@H](C)C(=O)C=C[C@@]45C[C@@]35CC[C@]12C)[C@@H](C)C(=O)O`: the values for the fold change (FC) in the test on DLD-1 [1], in the test on DLD-1 [2] and in the test with DLD-1 [3] were 16, 1.4 and 1, respectively.
On the same counts, the results for `CONCC(C(=O)[C@H](OC(C)=O)[C@@H](C)[C@H]1[C@@H](OC(C)=O)C[C@@]2(C)[C@@H]3CC[C@H]4[C@H](C)C(=O)C=C[C@@]45C[C@@]35CC[C@]12C)[C@@H](C)CO` (stereo not given in full) are 4.9, 1.2 and 1.1.
For `C=C(C(=O)[C@H](O)[C@@H](C)[C@H]1[C@@H](OC(C)=O)C[C@@]2(C)[C@@H]3CC[C@H]4[C@H](C)C(=O)C=C[C@@]45C[C@@]35CC[C@]12C)[C@@H](C)COC(=O)CN(C)C` [listing 2 of 2 here], the figures for the IC50 in test [4] and in test [5] were 23 µM and 19 µM, respectively.
In the case of `CC(=O)O[C@H]1C[C@@]2(C)[C@@H]3CC[C@H]4[C@H](C)/C(=N/OCc5ccccc5)C=C[C@@]45C[C@@]35CC[C@]2(C)[C@H]1[C@H](C)[C@@H](OC(C)=O)C(=O)C(CNOCc1ccccc1)[C@@H](C)CO` (stereo not given in full), the fold change (FC) in the test with DLD-1 [1], with DLD-1 [2] and with DLD-1 [3] was 0.9 in each case.
For `C=C(C(=O)[C@H](OC(C)=O)[C@@H](C)[C@H]1[C@@H](OC(C)=O)C[C@@]2(C)[C@@H]3CC[C@H]4[C@H](C)C(=O)C=C[C@@]45C[C@@]35CC[C@]12C)[C@@H](C)COC(=O)CNCCCNCCCCNCCCN`, the fold change (FC) in the test on DLD-1 [1] was 11; in the test with DLD-1 [2], 1.4; in the test with DLD-1 [3] it was 1.1.
Regarding `C=C(C(=O)[C@H](OC(C)=O)[C@@H](C)[C@H]1[C@@H](OC(C)=O)C[C@@]2(C)[C@@H]3CC[C@H]4[C@H](C)C(=O)C=C[C@@]45C[C@@]35CC[C@]12C)[C@@H](C)CN1C(=O)CN(CCCN(CCCCN(CCCNC(=O)OC(C)(C)C)C(=O)OC(C)(C)C)C(=O)OC(C)(C)C)C1=O`, the values for the fold change (FC) in the test with DLD-1 [1], in the test with DLD-1 [2] and in the test on DLD-1 [3] were 37, 30 and 1, respectively.
For the compound `C=C(C(=O)[C@H](OC(C)=O)[C@@H](C)[C@H]1[C@@H](OC(C)=O)C[C@@]2(C)[C@@H]3CC[C@H]4[C@H](C)C(=O)C=C[C@@]45C[C@@]35CC[C@]12C)[C@@H](C)COC(=O)CP(=O)(O)O`, the results for the fold change (FC) in the test with DLD-1 [1], in the test on DLD-1 [2] and in the test on DLD-1 [3] were 1.4, 1.1 and 1.1, respectively.
Turning to `C=C(C(=O)[C@H](OC(C)=O)[C@@H](C)[C@H]1[C@@H](OC(C)=O)C[C@@]2(C)[C@@H]3CC[C@H]4[C@H](C)C(=O)C=C[C@@]45C[C@@]35CC[C@]12C)[C@@H](C)C=O`, the results for the fold change (FC) in the test with DLD-1 [1], with DLD-1 [2] and with DLD-1 [3] were 31, 70 and 1, respectively.
